This passage reports Fluorescence and Tmax results from ChEMBL document CHEMBL1126049, “Bioreductive fluorescent markers for hypoxic cells: a study of 2-nitroimidazoles with 1-substituents containing fluorescent, bridgehead-nitrogen, bicyclic systems” (J Med Chem, 1992).

What all share (assay type): cell-based
Conditions in all cases: Cricetulus griseus

The test system of assay [1] is V79-379A. Put plainly: Cytofluorimetric analysis of V79 379A chinese hamster cells incubated under hypoxic conditions with the compound (10e-4 M). The gist of the method:
(§1)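 V79 379A Chinese hamster cells grown as exponential suspension cultures in Eagle's MEM (Earle's salts, suspension-modified) with 7.5% foetal calf serum. Cells incubated with drug at 37 °C under oxic (air + 5% CO2) or hypoxic (nitrogen + 5% CO2) gassing. Flow cytometry used 365 nm laser excitation at 100-200 mW. Emission collected >390 nm, or >410 nm for some compounds. Data gated on forward scatter and fluorescence to exclude debris. Mean fluorescence in arbitrary units, normalized for PMT gain and laser power.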

Assay [2] has as its system V79-379A. Briefly: Cytofluorimetric analysis of V79 379A chinese hamster cells incubated under oxic conditions with the compound (10e-4 M). In outline:
as §1

The subject of assay [3] is V79-379A. Briefly: Maximum accumulation of fluorescent metabolites in V79 379A chinese hamster cells after incubation with the compound (10e-4) at tmax. The gist of the method:
as §1

Take `O=c1c(NCC(O)Cn2ccnc2[N+](=O)[O-])cnc2ccccn12` (centres undefined): the Fluorescence is 1750 AU with V79-379A [1] and 603 AU in the assay with V79-379A [2]. For the same molecule, the Tmax with V79-379A [3] was 6 h.
The like results for `CCOC(=O)c1c(C)c(CN(C)CCCn2ccnc2[N+](=O)[O-])c2ccccn12` were, in that order, 765 AU, 258 AU and 6 h.
For the molecule `CCOC(=O)c1c(C(=O)NCCN(CCO)CC(O)Cn2ccnc2[N+](=O)[O-])cn2ccccc12` (centres undefined), the Fluorescence with V79-379A [1] was 1140 AU; in the assay on V79-379A [2] it was 66 AU. The Tmax in the assay with V79-379A [3] amounted to 6 h.
In the case of `O=[N+]([O-])c1nccn1CC(O)CNc1ccc(-c2cn3ccccc3n2)cc1` (centres undefined), the Fluorescence in the assay on V79-379A [1] was 1570 AU; with V79-379A [2] it was 417 AU. Besides, the Tmax with V79-379A [3] is 6 h.
The like results for `Cc1c(C)n2c(CN(C)CC(O)Cn3ccnc3[N+](=O)[O-])c(C)c(=O)n2c1=O` (centres undefined) were, in that order, 55 AU, 43 AU and 15 h.
As for `Cc1c(C)n2c(CNCC(O)Cn3ccnc3[N+](=O)[O-])c(C)c(=O)n2c1=O` (centres undefined), the Fluorescence was 89 AU with V79-379A [1] and 33 AU in the assay with V79-379A [2]. The Tmax in the assay with V79-379A [3] stood at 15 h.
The like results for `O=[N+]([O-])c1nccn1CC(O)CNc1ccc(-c2cc3ccccn3c2)cc1` (centres undefined) were, in that order, 169 AU, 107 AU and 6 h.
For the molecule `N#Cc1c(C(=O)NCCN(CCO)CC(O)Cn2ccnc2[N+](=O)[O-])cn2ccccc12` (centres undefined), the Fluorescence in the assay on V79-379A [1] was determined as 81 AU; in the assay with V79-379A [2], 27 AU. Also, in the assay on V79-379A [3], the Tmax was 6 h.
